# From ChEMBL document CHEMBL3351230, “Synthesis of 2-anilinopyridine dimers as microtubule targeting and apoptosis inducing agents” (Bioorg Med Chem, 2014)
# The source made the active and inactive calls. No cut-off for these calls is given here.
# Legend:
# [1] = system: A549; assay: Antiproliferative activity against human A549 cells assessed as growth inhibition after 48 hrs by SRB assay; details: A549, 48 h
# [2] = system: DU-145; assay: Antiproliferative activity against human DU145 cells assessed as growth inhibition after 48 hrs by SRB assay; details: DU-145, 48 h
# [3] = system: MCF7; assay: Antiproliferative activity against human MCF7 cells assessed as growth inhibition after 48 hrs by SRB assay; details: MCF7, 48 h
# [4] = system: DU-145; assay: Induction of apoptosis in human DU145 cells assessed as increase in caspase 3 activation at 1 uM after 48 hrs by ELISA; format: functional
# In short: (§1)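 DU-145 cells were treated at 1 or 2 µM for 48 h, pelleted and PBS-washed. Pellets were lysed 15 min and centrifuged at 20,000 rpm for 15 min. Caspase-3 activity in the supernatant was measured by a colorimetric ELISA-based kit per the manufacturer. Activity is expressed as fold over untreated control, mean ± SD of two experiments in triplicate.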
# [5] = molecular target: Tubulin; assay: Inhibition of tubulin polymerization (unknown origin) after 1 hr by fluorescence analysis; format: protein-complex assay, Homo sapiens
# In short: (§2)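 Fluorescence-reporter tubulin polymerization kit. Tubulin (3 mg/mL) in PEM buffer with 1 mM GTP, with or without compound (3 µM, or 2.5–15 µM for IC50). Fluorescence (ex 360 / em 420 nm) was followed for 1 h at 37 °C. IC50 is the concentration giving 50% inhibition of assembly versus control. Data are mean ± SD of two experiments in triplicate, with E7010 as positive control.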
# [6] = system: DU-145; assay: Induction of apoptosis in human DU145 cells assessed as mitochondrial membrane potential drop measured as early apoptotic cells at 1 uM after 48 hrs using JC-1 staining-based flow cytometry (reference value: 9.1%); format: functional
# [7] = system: DU-145; assay: Cell cycle arrest in human DU145 cells assessed as cells accumulation at G0/G1 phase at 1 uM after 48 hrs by propidium iodide staining-based flow cytometric analysis (reference value: 84.75%); format: functional
# [8] = system: DU-145; assay: Cell cycle arrest in human DU145 cells assessed as cells accumulation at S phase at 1 uM after 48 hrs by propidium iodide staining-based flow cytometric analysis (reference value: 4.18%); format: functional
# [9] = system: DU-145; assay: Induction of apoptosis in human DU145 cells assessed as increase in caspase 3 activation at 2 uM after 48 hrs by ELISA; format: functional
# In short: as §1
# [10] = molecular target: T1, Tubulin (Homo sapiens) (UniProt P68371+Q9H4B7+P0DPH7+P68366+Q13509+Q71U36+P04350+Q3ZCM7+P07437+P68363+Q9BQE3+Q6PEY2+Q13885+Q9BVA1+Q9BUF5); assay: Inhibition of tubulin polymerization (unknown origin) at 3 uM after 1 hr by fluorescence analysis; format: protein-complex assay
# In short: as §2
# [11] = system: DU-145; assay: Cell cycle arrest in human DU145 cells assessed as cells accumulation at G2/M phase at 1 uM after 48 hrs by propidium iodide staining-based flow cytometric analysis (reference value: 6.81%); format: functional
# [12] = system: DU-145; assay: Induction of apoptosis in human DU145 cells assessed as necrotic cells at 2 uM after 48 hrs by annexin V-FITC/propidium iodide staining-based flow cytometric analysis (reference value: 0.22%); format: functional
# [13] = system: DU-145; assay: Induction of apoptosis in human DU145 cells assessed as late apoptotic cells at 1 uM after 48 hrs by annexin V-FITC/propidium iodide staining-based flow cytometric analysis (reference value: 1.96%); format: functional
# [14] = system: DU-145; assay: Induction of apoptosis in human DU145 cells assessed as early apoptotic cells at 1 uM after 48 hrs by annexin V-FITC/propidium iodide staining-based flow cytometric analysis (reference value: 0.71%); format: functional
# [15] = system: DU-145; assay: Induction of apoptosis in human DU145 cells assessed as mitochondrial membrane potential drop measured as necrotic cells at 2 uM after 48 hrs using JC-1 staining-based flow cytometry (reference value: 0%); format: functional
# [16] = system: DU-145; assay: Cell cycle arrest in human DU145 cells assessed as cells accumulation at G0/G1 phase at 2 uM after 48 hrs by propidium iodide staining-based flow cytometric analysis (reference value: 84.75%); format: functional
# [17] = system: DU-145; assay: Induction of apoptosis in human DU145 cells assessed as mitochondrial membrane potential drop measured as necrotic cells at 1 uM after 48 hrs using JC-1 staining-based flow cytometry (reference value: 0%); format: functional
# [18] = system: DU-145; assay: Cell cycle arrest in human DU145 cells assessed as cells accumulation at SubG1 phase at 1 uM after 48 hrs by propidium iodide staining-based flow cytometric analysis (reference value: 3.52%); format: functional
# [19] = system: DU-145; assay: Induction of apoptosis in human DU145 cells assessed as mitochondrial membrane potential drop measured as viable cells at 2 uM after 48 hrs using JC-1 staining-based flow cytometry (reference value: 0%); format: functional
# [20] = system: DU-145; assay: Induction of apoptosis in human DU145 cells assessed as mitochondrial membrane potential drop measured as late apoptotic cells at 2 uM after 48 hrs using JC-1 staining-based flow cytometry (reference value: 90.9%); format: functional
# [21] = system: DU-145; assay: Induction of apoptosis in human DU145 cells assessed as mitochondrial membrane potential drop measured as early apoptotic cells at 2 uM after 48 hrs using JC-1 staining-based flow cytometry (reference value: 9.1%); format: functional
# [22] = system: DU-145; assay: Induction of apoptosis in human DU145 cells assessed as reduction in mitochondrial membrane potential at 2 uM after 48 hrs using JC-1 staining-based flow cytometry; format: functional, cell-based
# [23] = molecular target: T1, Tubulin (Homo sapiens); assay: Displacement of colchicine from tubulin (unknown origin) at 5 to 25 uM after 60 mins by competitive binding assay; format: protein-complex assay
# In short: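 Compound (5, 10, 15, 20, 25 µM) was co-incubated with 4 µM colchicine and 3 µM tubulin in 30 mM Tris buffer for 60 min at 37 °C. Tubulin–colchicine fluorescence was read at ex 350 / em 435 nm. Buffer blank was subtracted and values were normalized to DMSO control (F/F0). Nocodazole or E7010 served as positive control and taxol as negative control.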
# [24] = system: DU-145; assay: Induction of apoptosis in human DU145 cells assessed as viable cells at 2 uM after 48 hrs by annexin V-FITC/propidium iodide staining-based flow cytometric analysis (reference value: 97.12%); format: functional; details: DU-145, 48 h, read-out: Activity
# [25] = system: DU-145; assay: Induction of apoptosis in human DU145 cells assessed as induction of DNA fragmentation at 1 uM after 48 hrs by agarose gel electrophoresis; format: functional, cell-based
# In short: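 DU-145 cells (1×10^6, six-well) were seeded 24 h, then treated at 1 µM for 48 h. Lysates were digested with SDS/RNase A for 2 h at 56 °C, then proteinase K for 2 h at 37 °C. DNA was precipitated with ammonium acetate and ethanol at −80 °C, dissolved in TE, and resolved on 2% agarose against a 100 bp marker.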
# [26] = system: DU-145; assay: Cell cycle arrest in human DU145 cells assessed as cells accumulation at G2/M phase at 2 uM after 48 hrs by propidium iodide staining-based flow cytometric analysis (reference value: 6.81%); format: functional
# [27] = system: DU-145; assay: Induction of apoptosis in human DU145 cells assessed as necrotic cells at 1 uM after 48 hrs by annexin V-FITC/propidium iodide staining-based flow cytometric analysis (reference value: 0.22%); format: functional
# [28] = system: DU-145; assay: Induction of apoptosis in human DU145 cells assessed as mitochondrial membrane potential drop measured as late apoptotic cells at 1 uM after 48 hrs using JC-1 staining-based flow cytometry (reference value: 90.9%); format: functional
# [29] = system: DU-145; assay: Induction of apoptosis in human DU145 cells assessed as mitochondrial membrane potential drop measured as viable cells at 1 uM after 48 hrs using JC-1 staining-based flow cytometry (reference value: 0%); format: functional
# [30] = system: DU-145; assay: Cell cycle arrest in human DU145 cells assessed as cells accumulation at SubG1 phase at 2 uM after 48 hrs by propidium iodide staining-based flow cytometric analysis (reference value: 3.52%); format: functional
# [31] = system: DU-145; assay: Induction of apoptosis in human DU145 cells assessed as early apoptotic cells at 2 uM after 48 hrs by annexin V-FITC/propidium iodide staining-based flow cytometric analysis (reference value: 0.71%); format: functional
# [32] = system: DU-145; assay: Cell cycle arrest in human DU145 cells assessed as cells accumulation at S phase at 2 uM after 48 hrs by propidium iodide staining-based flow cytometric analysis (reference value: 4.18%); format: functional
# [33] = system: DU-145; assay: Induction of apoptosis in human DU145 cells assessed as viable cells at 1 uM after 48 hrs by annexin V-FITC/propidium iodide staining-based flow cytometric analysis (reference value: 97.12%); format: functional; details: DU-145, 48 h, read-out: Activity
# [34] = system: DU-145; assay: Induction of apoptosis in human DU145 cells assessed as late apoptotic cells at 2 uM after 48 hrs by annexin V-FITC/propidium iodide staining-based flow cytometric analysis (reference value: 1.96%); format: functional
structure (smiles),measurement,setting,value
O=C(Nc1cccnc1Nc1ccc(F)cc1)c1cccnc1Nc1ccc(F)cc1,GI50,[1],15.2 µM
same,GI50,[2],8.4 µM
same,GI50,[3],16 µM
COc1cc(Nc2ncccc2C(=O)Nc2cccnc2Nc2ccc(Cl)cc2)cc(OC)c1OC,GI50,[1],> 100 µM
same,GI50,[2],10.5 µM
same,GI50,[3],> 100 µM
COc1ccc(Nc2ncccc2C(=O)Nc2cccnc2Nc2ccccc2)cc1,GI50,[1],> 100 µM
same,GI50,[2],8.1 µM
same,GI50,[3],> 100 µM
O=C(Nc1cccnc1Nc1ccc(F)cc1)c1cccnc1Nc1cc(C(F)(F)F)cc(C(F)(F)F)c1,fold change (FC),[4],2
same,IC50,[5],2.16 µM
same,Activity,[6],10.6%
same,Activity,[7],57.93%
same,Activity,[8],1.63%
same,fold change (FC),[9],2
same,inhibition,[10],64.3%
same,Activity,[11],32.49%
same,Activity,[12],1.84%
same,Activity,[13],14.03%
same,Activity,[14],4.28%
same,Activity,[15],0%
same,Activity,[16],53.38%
same,Activity,[17],0%
same,Activity,[18],4.64%
same,Activity,[19],0%
same,GI50,[1],39.2 µM
same,Activity,[20],67.4%
same,Activity,[21],32.6%
same,GI50,[2],0.99 µM
same,inhibition,[22],Active
same,inhibition,[23],Active
same,viability at 2 µM,[24],75.7%
same,GI50,[3],> 100 µM
same,Activity,[25],Active
same,Activity,[26],41.19%
same,Activity,[27],1.27%
same,Activity,[28],89.4%
same,Activity,[29],0%
same,Activity,[30],2.41%
same,Activity,[31],5.97%
same,Activity,[32],1.77%
same,viability at 1 µM,[33],80.4%
same,Activity,[34],16.53%
O=C(Nc1cccnc1Nc1ccccc1)c1cccnc1Nc1cc(C(F)(F)F)cc(C(F)(F)F)c1,GI50,[1],3.2 µM
same,GI50,[2],4.8 µM
same,GI50,[3],5.4 µM
COc1ccc(S(=O)(=O)Nc2cccnc2Nc2ccc(O)cc2)cc1 [ABT-751],IC50,[5],2.4 µM
same,Activity,[12],1.01%
same,Activity,[15],0%
same,Activity,[16],54.38%
same,Activity,[19],0%
same,GI50,[1],1.31 µM
same,Activity,[20],81.9%
same,Activity,[21],18.1%
same,GI50,[2],1.81 µM
same,inhibition,[23],Active
same,viability at 2 µM,[24],77.3%
same,GI50,[3],1.25 µM
same,Activity,[26],36.52%
same,Activity,[30],4.11%
same,Activity,[31],3.93%
same,Activity,[32],2.94%
same,Activity,[34],17.72%
COc1ccc(Nc2ncccc2NC(=O)c2cccnc2Nc2cc(C(F)(F)F)cc(C(F)(F)F)c2)cc1,GI50,[1],> 100 µM
same,GI50,[2],9.8 µM
same,GI50,[3],> 100 µM
COc1ccc(Nc2ncccc2C(=O)Nc2cccnc2Nc2ccc(Cl)cc2)cc1,GI50,[1],> 100 µM
same,GI50,[2],16.6 µM
same,GI50,[3],28.8 µM
COc1ccc(Nc2ncccc2NC(=O)c2cccnc2Nc2ccc(OC)cc2)cc1,GI50,[1],> 100 µM
same,GI50,[2],21.2 µM
same,GI50,[3],> 100 µM
